TRPC6 activator: mouse TRPC6 channel activators, primary screen, cell-based, HEK293, membrane potential dye; Short transient receptor potential channel 6 (Mus musculus), Q61143; HEK293-TRPC6 membrane potential dye fluorescence; hits give high values; B-score at 10 µM; 310,000 tested, 0.13% active; AID 2550, 2010;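 active = B-score of the integrated fluorescence ratio above library mean plus 3 SD, and starting fluorescence ratio within library mean plus 5 SD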;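 note: higher score means more depolarization so channel activation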
Target sequence (Q61143 whole entry, looked up): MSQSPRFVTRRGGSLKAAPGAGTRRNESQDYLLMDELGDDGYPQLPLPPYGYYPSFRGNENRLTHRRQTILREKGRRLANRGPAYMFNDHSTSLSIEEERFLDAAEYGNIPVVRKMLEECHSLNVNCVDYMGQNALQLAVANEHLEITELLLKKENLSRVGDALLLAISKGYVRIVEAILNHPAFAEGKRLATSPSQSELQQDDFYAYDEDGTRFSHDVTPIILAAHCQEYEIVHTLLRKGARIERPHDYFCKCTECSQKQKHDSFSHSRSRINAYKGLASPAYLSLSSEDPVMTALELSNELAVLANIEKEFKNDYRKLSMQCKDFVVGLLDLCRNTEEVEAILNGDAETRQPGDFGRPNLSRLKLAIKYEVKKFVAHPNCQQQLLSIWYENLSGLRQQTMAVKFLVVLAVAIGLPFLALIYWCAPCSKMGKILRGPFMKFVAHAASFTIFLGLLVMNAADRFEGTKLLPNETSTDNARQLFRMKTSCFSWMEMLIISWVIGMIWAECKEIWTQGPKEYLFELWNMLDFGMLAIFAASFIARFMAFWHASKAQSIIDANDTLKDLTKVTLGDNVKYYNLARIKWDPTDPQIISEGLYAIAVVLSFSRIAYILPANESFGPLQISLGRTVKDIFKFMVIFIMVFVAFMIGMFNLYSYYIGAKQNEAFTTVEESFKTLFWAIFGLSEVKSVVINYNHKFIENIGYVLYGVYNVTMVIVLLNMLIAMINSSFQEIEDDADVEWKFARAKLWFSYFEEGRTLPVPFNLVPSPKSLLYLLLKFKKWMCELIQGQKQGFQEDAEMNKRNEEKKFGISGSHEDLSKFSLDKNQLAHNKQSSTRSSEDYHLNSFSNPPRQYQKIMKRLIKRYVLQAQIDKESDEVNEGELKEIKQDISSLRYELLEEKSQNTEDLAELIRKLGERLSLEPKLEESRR
TRPC6 inh: mouse TRPC6 channel inhibitors, primary screen, cell-based, HEK293, membrane potential dye; ACh-evoked depolarization; hits give low values; B-score at 10 µM; 310,000 tested, 1.1% active;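 active = B-score under library mean minus 3 SD, initial fluorescence not abnormally high, positive integrated signal ratio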;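 note: B-score derived from integrated fluorescence ratio over the kinetic read; more negative B-score means stronger inhibition of depolarization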
TRPC4 block: inhibitors of mouse TRPC4 channel, primary screen, Fluo4 calcium, HEK293 TRPC4beta/mu-opioid cells; B-score at 10 µM; AID 2247, 2010; 300,000 tested, 0.39% active; Short transient receptor potential channel 4 (Mus musculus), Q9QUQ5; DAMGO-evoked Fluo4 calcium flux; hits give low values;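 active = B-score over 3 SD under the library average, no early fluorescence shift, positive overall ratio signal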
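System: stable TRPC4beta/mu-opioid receptor HEK293 cells; Dosing: single-point compound dosing; Measured by: Fluo4 Ca2+ flux fluorescence; Read-out basis: per-well B score of integrated baseline-normalized Fluo4 ratio.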
TRPC4 potent: positive allosteric modulators of TRPC4, primary screen, cell-based, mouse TRPC4beta, HEK293 mu-opioid, Fluo-4 calcium | Short transient receptor potential channel 4 (Mus musculus), Q9QUQ5 | DAMGO EC20, Fluo-4 Ca2+ flux; hits give high values | B-score at 10 µM | 310,000 tested, 0.42% active | AID 2227, 2009;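 active = B-score of calcium response area above 5 SD of library B-scores, with initial fluorescence ratio within 5 SD of library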
TRPC4 act: activators of mouse TRPC4 channel, primary screen, Fluo4 calcium, HEK293 TRPC4beta/mu-opioid cells | B-score at 10 µM | 310,000 tested, 0.49% active | AID 2237, 2010 | Fluo4 calcium fluorescence; hits give high values;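 active = B-score above 5 SD of library B-scores, and initial fluorescence ratio not above library mean plus 5 SD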;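 note: positive B-score marks a calcium rise read as TRPC4 activation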
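Incubation: 45 min room-temperature Fluo4 loading, 110 s read / System: HEK293 cells stably co-expressing mouse TRPC4beta and mu-opioid receptor / Signal: Fluo4 fluorescence, kinetic / Control set: buffer (low) and maximal DAMGO (high) / Measure: integrated baseline-normalised fluorescence ratio, converted to per-well B score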
TRPC4 spec 2: mouse TRPC4 off-target activity of TRPC6 inhibitors, second screen; HEK293 TRPC4/MOR, membrane potential dye fluorescence; channel activated by saturating DAMGO dose; 920 tested, 42% active; AID 2776; inhibition, % at 10 µM; shares compounds with TRPC6 inh;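 active = compounds whose fluorescence signal differed from control wells by over 3 SD, either direction, in both duplicate plates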
TRPC4 spec: mouse TRPC4 modulation by TRPC6 hits, confirmation, selectivity assay for TRPC6 inhibitor project, cell-based, HEK293 TRPC4/mu-opioid, membrane potential dye; shares compounds with TRPC6 inh; membrane potential fluorescence; activity change, negative = inhibition, % at 10 µM; 920 tested, 61% active;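 active = rise or fall in signal beyond 3 SD of buffer-only wells in both replicate plates, either sign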;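 note: integrated kinetic ratio of fluorescence range over baseline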
HEK293 MPD ctr 2-1: nonspecific membrane potential effects, parental HEK293, confirmation, counter-screen for TRPC6 inhibitor project, cell-based, second counter screen; parental HEK293 membrane potential dye fluorescence; maximal acetylcholine challenge after compound addition; AID 2779, 2010; signal change vs control, % at 10 µM; shares compounds with TRPC6 inh; 920 tested, 31% active;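 active = membrane potential signal moving either way by over 3 SD of the maximum-effect control, in both duplicate plates, meaning non-specific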
HEK293 MPD ctr-1: membrane potential modulation in parental HEK293, confirmation, counter-screen for TRPC6 inhibitor project, cell-based | shares compounds with TRPC6 inh | parental HEK293 membrane potential dye fluorescence | membrane potential signal change, % at 10 µM | 920 tested, 60% active | AID 2780, 2010;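 active = membrane potential signal shifting up or down by more than 3 SD of buffer-only wells, on both duplicate plates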
HEK293 MPD ctr-2: parental HEK293 membrane potential modulation, confirmation, counter-screen for TRPC6 modulator project, cell-based; 2,400 tested, 51% active; membrane potential signal change, % at 10 µM; membrane potential dye fluorescence; AID 488924, 2010; shares compounds with TRPC6 inh;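 active = membrane potential signal moves up or down beyond 5 SD from buffer-only wells, on both duplicate plates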
HEK293 MPD ctr 2-2: second check of TRPC6 modulator effects in parental HEK293 cells | inhibition, % at 10 µM | 2,400 tested, 14% active | shares compounds with TRPC6 inh | membrane potential dye fluorescence; after compound, maximal acetylcholine stimulation;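 active = membrane potential signal drops by more than 5 SD from the mean control signal, in both duplicate plates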
TRPC4 ctr mod: TRPC4 modulation by TRPC6 hit compounds, confirmation, selectivity assay for TRPC6 modulator project, cell-based, HEK293 TRPC4/mu-opioid, membrane potential dye, mouse | membrane potential fluorescence | 2,400 tested, 69% active | shares compounds with TRPC6 inh | percent change from control (negative = decrease, positive = increase), % at 10 µM;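 active = membrane potential signal moved up or down beyond 5 SD of buffer control wells, in both duplicate plates, actives on both sides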
TRPC4 ctr inh 2: second selectivity test of TRPC6 modulators against mouse TRPC4; 2,400 tested, 55% active; HEK293 TRPC4/mu-opioid, membrane potential dye fluorescence; stimulated with maximal-effect DAMGO; shares compounds with TRPC6 inh; inhibition, % at 10 µM; AID 488928;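 active = drop in membrane potential signal beyond 5 SD of the control wells in both duplicate plates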;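 note: TRPC4 counter screen for TRPC6 hits run under conditions tuned for TRPC6 not TRPC4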
TRPC6 inh conf: mouse TRPC6 channel inhibitors, confirmation, HEK293 cells, membrane potential dye, duplicate. shares compounds with TRPC6 inh. ACh-evoked depolarization. inhibition, % at 10 µM. 3,300 tested, 43% active. AID 488960, 2010;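 active = fluorescence ratio falls more than 5 SD below the full-stimulation control mean, in both duplicate runs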;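 note: integrated fluorescence ratio of peak minus minimum over baseline after agonist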
TRPC6 act conf: mouse TRPC6 channel activators, confirmation, HEK293 cells, membrane potential dye, duplicate; shares compounds with TRPC6 inh; HEK293-TRPC6 membrane potential dye fluorescence, FDSS; activation, % at 10 µM; 2,800 tested, 11% active; AID 488961, 2010;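 active = ratio signal rise beyond 5 SD above unstimulated control wells' mean, seen in both duplicate runs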
Hits are given with their value. An excerpt weighted towards active compounds, which were near 2.3% of everything screened.

What do the screens show for `COc1ccccc1NC(=O)CSc1nnnn1-c1ccc(C(=O)O)cc1`?
TRPC6 activator: inactive; TRPC6 inh: inactive; TRPC4 block: inactive; TRPC4 potent: inactive; TRPC4 act: inactive

How did COc1ccc(Cn2c(-c3ccc(Br)cc3)c[n+]3ccccc23)cc1 do in these assays?
TRPC6 activator: inactive; TRPC6 inh: -12.6; TRPC4 block: inactive; TRPC4 potent: inactive; TRPC4 act: inactive; HEK293 MPD ctr-2: -269.0%; HEK293 MPD ctr 2-2: inactive; TRPC4 ctr mod: -47.0%; TRPC4 ctr inh 2: 48.5%; TRPC6 inh conf: 59.5%; TRPC6 act conf: inactive

Results for CCOc1ccc(NC(=O)CC(Cc2cc(C)cc(C)c2)C(=O)O)cc1 (stereo unspecified) ?
TRPC6 activator: inactive; TRPC6 inh: -5.64; TRPC4 block: inactive; TRPC4 potent: inactive; TRPC4 act: inactive; HEK293 MPD ctr-2: inactive; HEK293 MPD ctr 2-2: inactive; TRPC4 ctr mod: inactive; TRPC4 ctr inh 2: inactive; TRPC6 inh conf: inactive; TRPC6 act conf: inactive

Results for CCN1CCCC1CNC(=O)c1ccccc1Cl (stereo unspecified) ?
TRPC6 activator: inactive; TRPC6 inh: inactive; TRPC4 block: inactive; TRPC4 potent: inactive; TRPC4 act: inactive

What do the screens show for `Cc1cccc(-c2cc3nc(C)cc(NCCCN(C)C)n3n2)c1`?
TRPC6 activator: inactive; TRPC6 inh: -7.23; TRPC4 block: inactive; TRPC4 potent: 13; TRPC4 act: inactive; HEK293 MPD ctr-2: -194.5%; HEK293 MPD ctr 2-2: 74.5%; TRPC4 ctr mod: -40.0%; TRPC4 ctr inh 2: 60.5%; TRPC6 inh conf: 55.5%; TRPC6 act conf: inactive

Results for CN(C(=O)CCCN1CCCC1=O)C1CCCN(Cc2ccccc2F)C1 (stereo unspecified) ?
TRPC6 activator: inactive; TRPC6 inh: -5.1; TRPC4 block: inactive; TRPC4 potent: inactive; TRPC4 act: inactive; HEK293 MPD ctr-2: inactive; HEK293 MPD ctr 2-2: inactive; TRPC4 ctr mod: inactive; TRPC4 ctr inh 2: inactive; TRPC6 inh conf: inactive; TRPC6 act conf: inactive

Results for CCOC(=O)CSc1nc2c(sc(=S)n2-c2ccccc2OC)c(=O)n1-c1ccccc1OC ?
TRPC6 activator: inactive; TRPC6 inh: inactive; TRPC4 block: inactive; TRPC4 potent: inactive; TRPC4 act: inactive

Results for CN1CCN(c2ccccc2NC(=O)COc2ccc(Br)cc2)CC1 ?
TRPC6 activator: inactive; TRPC6 inh: -5.09; TRPC4 block: inactive; TRPC4 potent: inactive; TRPC4 act: inactive; HEK293 MPD ctr-2: inactive; HEK293 MPD ctr 2-2: inactive; TRPC4 ctr mod: 17.5%; TRPC4 ctr inh 2: inactive; TRPC6 inh conf: inactive; TRPC6 act conf: inactive

What do the screens show for `Cc1noc(NS(=O)(=O)c2ccc(NC(=O)COc3ccc(Cl)cc3Cl)cc2)c1C`?
TRPC6 activator: inactive; TRPC6 inh: -5.8; TRPC4 block: inactive; TRPC4 potent: inactive; TRPC4 act: inactive; HEK293 MPD ctr-2: inactive; HEK293 MPD ctr 2-2: inactive; TRPC4 ctr mod: inactive; TRPC4 ctr inh 2: inactive; TRPC6 inh conf: inactive; TRPC6 act conf: inactive

How did COc1c2c(c(C)c3c1C(=O)OC3)O[C@@]1(C)CC[C@@]3(O)C(C)(C)OC(=O)CC[C@]3(C)[C@H]1C2 do in these assays?
TRPC6 activator: inactive; TRPC6 inh: inactive; TRPC4 block: inactive; TRPC4 potent: inactive; TRPC4 act: inactive

Results for CCN1CC2=C(OC(N)=C(C#N)C2c2ccccc2)/C(=C\c2ccccc2)C1 (stereo unspecified) ?
TRPC6 activator: inactive; TRPC6 inh: inactive; TRPC4 block: inactive; TRPC4 potent: inactive; TRPC4 act: inactive

Results for CC(=C1C(=O)c2ccccc2C1=O)N1CCN(Cc2ccccc2)CC1 ?
TRPC6 activator: inactive; TRPC6 inh: inactive; TRPC4 block: inactive; TRPC4 potent: inactive; TRPC4 act: inactive

What do the screens show for `CC(C)(C)CC(=O)NC(=S)NCc1ccco1`?
TRPC6 activator: inactive; TRPC6 inh: inactive; TRPC4 block: inactive; TRPC4 potent: inactive; TRPC4 act: inactive

What do the screens show for `O=C(c1cccc(F)c1)N1CCN(c2cccc(C(F)(F)F)c2)CC1`?
TRPC6 activator: inactive; TRPC6 inh: -6; TRPC4 block: inactive; TRPC4 potent: inactive; TRPC4 act: inactive; HEK293 MPD ctr-2: inactive; HEK293 MPD ctr 2-2: inactive; TRPC4 ctr mod: 16%; TRPC4 ctr inh 2: inactive; TRPC6 inh conf: 77%
